This is an account of results in ChEMBL document CHEMBL4513216, “Probing the Open Global Health Chemical Diversity Library for Multistage-Active Starting Points for Next-Generation Antimalarials” (ACS Infect Dis, 2020).

Each structure is given as a SMILES string.

This data set can be described thus: Toxicity liver stage against HepG2, at 10uM. The class given is cell-based. Set-up: test concentration 10 uM, cell line HepG2-A16-CD81EGFP. Conditions: human, HepG2-A16-CD81EGFP cells; read-out: INHIBITION
In outline: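 Uninfected HepG2-A16-CD81EGFP cells, 3 × 10^3 per well, 1536-well, plated on prespotted compound at 10 μM final, parasite-free screening media added to match infected plates; puromycin 10 μM positive, DMSO 0.5% negative; run in parallel with 48 h PbLuc assay at 37 °C, 5% CO2; viability by CellTiter-Glo luminescence, normalized to controls.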
With `CC(C)Cc1ncc(CNc2cnccc2CO)s1`, the cytotoxicity at 10 µM was -6.53%.

With `CCN1CCN(C2CCN(C(C(N)=O)c3ccccc3)CC2)C1=O` (stereo not given), the cytotoxicity at 10 µM is -10.3%. Turning to `Cc1cc(N(C)CC2COc3ccccc3O2)nc(C)n1` (stereo not given), the cytotoxicity at 10 µM was 38.7%. Turning to `Cc1n[nH]cc1CNCc1ccnc(OCC(F)(F)F)c1`, the cytotoxicity at 10 µM is 5.33%. In the case of `Cn1ccc(C(=O)N2CCN(Cc3ccccc3F)CC2)cc1=O`, the cytotoxicity at 10 µM was -1.44%. For the compound `CCn1cc(CN2CCCC(c3[nH]ncc3S(C)(=O)=O)C2)cn1` (stereo not given), the cytotoxicity at 10 µM came out at 6.5%. On to `COc1ccc(CN2C[C@@H](CN(C)CCO)[C@@H](CO)C2)cc1Cl`, for which the cytotoxicity at 10 µM was -5.88%. Take `Cc1nc(C2CCCN(C(=O)COCc3ccccc3)C2)no1` (stereo not given): the cytotoxicity at 10 µM was -2%. Take `O=C(NCCC1COc2ccccc2O1)c1ccc(-c2cn[nH]c2)nc1` (stereo not given): the cytotoxicity at 10 µM came out at 4.65%.

With `Cc1nn(C)c(C)c1C(C(=O)O)N1CCc2ccccc2C1` (stereo not given), the cytotoxicity at 10 µM is -0.492%. As for `Cc1cc(C(=O)N2CCCC(C)C2)ccc1NCc1nc(C2CC2)no1` (stereo not given), the cytotoxicity at 10 µM was -8.38%. Consider `CN1CCN(C(=O)Cc2cccc(F)c2)Cc2cccnc21`, for which the cytotoxicity at 10 µM was -6.17%. For `Cc1cccc(C)c1NCc1noc(C2CC2)n1`, the cytotoxicity at 10 µM is -5.06%. For the compound `CN1C[C@H]2CC[C@@H](CC1=O)N2C(=O)c1ccc(-c2ccccc2)[nH]c1=O`, the cytotoxicity at 10 µM was 5.91%.

As for `Cc1ccc(F)cc1C(=O)N1C[C@@H](CN2CCOCC2)[C@@H](CO)C1`, the cytotoxicity at 10 µM was -6.2%. Consider `CC(C)[C@H]1CN(CCCO)C[C@@H]1NC(=O)CCS(C)(=O)=O`, for which the cytotoxicity at 10 µM amounted to 2.91%.

With `CN1CCN2C[C@@H](CO)[C@H](c3ccccc3)[C@H]2C1`, the cytotoxicity at 10 µM stood at 8.78%.

Turning to `CCC1CN(CC(=O)NCc2ccco2)CCO1` (stereo not given), the cytotoxicity at 10 µM was -7.66%. With `CCc1nc2n(n1)CCCC2NC(=O)Nc1cccc(F)c1F` (stereo not given) the figure was 2.39%. The value for `CC(C)c1ccccc1OCCNC(=O)N1CCC(CC(N)=O)CC1` was 3.2%; that for `O=C(c1cn[nH]c1)N1CCC2(CCCN(Cc3ccc(F)c(F)c3)C2)C1` (stereo not given) was 6.07%. Turning to `Cc1nc(CN(C)C(=O)NC(C)c2ccc3c(c2)OCCO3)cs1` (stereo not given), the cytotoxicity at 10 µM is -4.45%. The value for `CCOc1ccccc1-c1noc(CN2CC(n3cccn3)C2)n1` was -2.79%. On to `CC(C)(O)CN1CCN(C(=O)c2sccc2C2CC2)CC1`, for which the cytotoxicity at 10 µM turned out to be 5.37%. The value for `CN(Cc1ccccc1)CC1(O)CCCN(Cc2ccc(F)cc2)C1=O` (stereo not given) was -14.6%; that for `COCC(=O)N1CCN(C(=O)CCc2ccsc2)CC1` was -17%. The value for `O=C(NCC1CCCO1)c1ccc(S(=O)(=O)NCCc2cn[nH]c2)cc1` (stereo not given) was 5.5%; that for `CN(C1CCCN(c2ccccn2)C1)S(C)(=O)=O` (stereo not given) was 1.07%; that for `Cn1cc(-c2nc(CNCCn3cccn3)cs2)cn1` was -13%.

Turning to `Nc1nc(CN2CCN(c3nccs3)CC2)cs1`, the cytotoxicity at 10 µM came out at 4.79%.

In the case of `CCc1c(O)n(C(C)CC)c(SCC(=O)c2ccccc2)nc1=O` (stereo not given), the cytotoxicity at 10 µM was -2.11%. As to `Cc1cnc(CN(C)C2CCN(CC(=O)Nc3nncs3)C2)o1` (stereo not given), the cytotoxicity at 10 µM is 1.76%. On to `CC(=O)N1CCCC1c1cc(N2CCN(C3CCCC3)CC2)cc(C)n1` (stereo not given), for which the cytotoxicity at 10 µM was found to be 1.18%. Turning to `COCC(=O)N1CCN(Cc2nnc(C(C)(C)C)o2)CC1`, the cytotoxicity at 10 µM was 7.66%. With `CSc1ccc(C(CC(=O)O)NC(=O)c2cc(C)on2)cc1` (stereo not given) the figure was -12.1%; with `Cc1nnc(CN(C)C2CCN(Cc3nnc(C4CCC4)o3)C2)n1C` (stereo not given), -8.15%; with `Cc1cc(N(Cc2ccon2)S(C)(=O)=O)ccc1Br`, 4.51%. As for `CC(C)COCCCNC(=O)c1cccnc1N1CCOCC1`, the cytotoxicity at 10 µM is -5.12%. For `COc1ccc(-c2noc([C@@H]3C[C@@H](O)CN3C3CCOCC3)n2)cc1`, the cytotoxicity at 10 µM was -1.7%. Take `COc1ccc(C2=Nn3c(CN)nnc3-c3ccccc3C2)cc1`: the cytotoxicity at 10 µM is 8.55%.
